Screening results (PubChem BioAssay)
An excerpt weighted towards active compounds, which were near 9.6% of everything screened.
b-catenin transl = alters nuclear translocation of beta-catenin in HeLa cells; immunofluorescence imaging; nuclear translocation activity, % at 5 µM; hit rate 0.3% among 190,000; AID 1665;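 active means nuclear translocation activity above 50% at 5 µM, with a well cell count of 50 or more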;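 further: per-cell ratio of nuclear to cytoplasmic median beta-catenin stain intensity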
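Test system: human HeLa cell line; Doses: 5 µM primary, 0.02–20 µM confirmation; Incubation: 24 h compound exposure, 37°C; Detection: beta-catenin immunofluorescence imaging with DAPI; Read-out: beta-catenin nuclear/cytoplasmic ratio, % activation.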
MT stabilizer = microtubule stabilizers in HeLa cells. HeLa tubulin immunostaining HCS, 24 h; share of cells brighter than vehicle mean+2SD. % tubulin-high responders, % at 10 µM. hit rate 0.83% among 200,000;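 active means plate Z-score above 3 for both tubulin-high and condensed-nucleus cell shares, with cell loss under 80%, at 10 µM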;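 further: anti alpha tubulin signal scored within the nucleus-defined area of each cell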
BaF3 parental = parental Ba/F3 viability inhibition as JAK2V617F counter-screen; CellTiter-Glo ATP luminescence; inhibition, % at 5.6 µM; hit rate 1.1% among 220,000;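 active means inhibition above a per-campaign cutoff, the mean inhibition of all tested compounds plus 3 SD, cut at about 27% in these data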
L major viab = reduces viability of Leishmania major promastigotes. inhibition, % at 10 µM. hit rate 9% among 200,000. resazurin fluorescence viability. AID 1063; in the data active means inhibition above about 50%;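 further: promastigotes grown with compound for 44 hours at 28 °C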
Ba/F3 V617F tox = reduce viability of Ba/F3 cells dependent on JAK2V617F | Ba/F3 EpoR-JAK2V617F viability, ATP luminescence | inhibition, % at 5.6 µM | hit rate 1.1% among 220,000 | AID 1446;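 active means inhibition above the campaign mean plus 3 SD over all tested compounds, cut at about 24% in these data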;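 further: cytokine-independent growth of Ba/F3 cells driven by EpoR plus mutant JAK2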
APP 5UTR inh = APP translation inhibition; SH-SY5Y APP 5'UTR-luciferase reporter, luminescence; hit rate 0.82% among 190,000; inhibition, % at 2 µM;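 active means inhibition above a set limit, derived from the sample mean plus 3 SD, cut at about 45% in these data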
A number is an active result.

`Cc1cc(Nc2nc3ccccc3nc2Cl)n(-c2ccccc2)n1` gave MT stabilizer 12, BaF3 parental inactive, L major viab inactive, Ba/F3 V617F tox inactive and APP 5UTR inh inactive.
`CC(C)c1ccc(-n2cccc2/C=C2/C(=N)N3C=CSC3=NC2=O)cc1` gave b-catenin transl inactive, MT stabilizer inactive, BaF3 parental inactive, L major viab 98, Ba/F3 V617F tox inactive and APP 5UTR inh inactive.
Screening C/C(=N/O)c1ccccn1 returned b-catenin transl inactive, MT stabilizer inactive, BaF3 parental inactive, L major viab inactive, Ba/F3 V617F tox inactive and APP 5UTR inh inactive.
For Nc1nc2c(nc(SCc3ccccc3Br)n2C2OC(CO)C(O)C2O)c(=O)[nH]1 (configuration not stated) the results were b-catenin transl inactive, MT stabilizer inactive, BaF3 parental inactive, L major viab inactive, Ba/F3 V617F tox inactive and APP 5UTR inh inactive.
CCOc1ccccc1C(=O)Nc1ccccc1-c1ccccc1 was read as b-catenin transl inactive, MT stabilizer inactive, BaF3 parental inactive, L major viab 73, Ba/F3 V617F tox inactive and APP 5UTR inh inactive.
Cc1ccccc1NC(=S)N(CCCN1CCOCC1)Cc1ccccn1 was read as b-catenin transl inactive, MT stabilizer inactive, BaF3 parental inactive, L major viab 65, Ba/F3 V617F tox inactive and APP 5UTR inh inactive.
Cn1c(=O)c2c(nc(Cc3ccc(N)cc3)n2C)n(C)c1=O was read as b-catenin transl inactive, BaF3 parental inactive and Ba/F3 V617F tox inactive.
Screening Cc1cc(C(=O)COC(=O)CCc2nc3ccccc3c(=O)[nH]2)c(C)n1CC1CCCO1 (configuration not stated) returned b-catenin transl inactive, BaF3 parental inactive and Ba/F3 V617F tox inactive.
Screening Clc1cccc(Cl)c1CSc1nnc([C@@H]2CCCN2)o1 returned b-catenin transl inactive, BaF3 parental inactive and Ba/F3 V617F tox inactive.
For COCCCNC(=S)NC1CC2CCC(C1)N2Cc1ccccc1 (configuration not stated) the results were b-catenin transl inactive, BaF3 parental inactive, L major viab inactive, Ba/F3 V617F tox inactive and APP 5UTR inh inactive.
For C/C(O)=c1/cnc2nc3ccccc3n2c1=O the results were b-catenin transl inactive, MT stabilizer inactive, BaF3 parental inactive, L major viab inactive, Ba/F3 V617F tox inactive and APP 5UTR inh inactive.
`Cc1ccc(NC(=O)c2ccccc2)cc1` gave b-catenin transl inactive, MT stabilizer inactive, BaF3 parental inactive, L major viab inactive, Ba/F3 V617F tox inactive and APP 5UTR inh inactive.
CCOc1ccccc1-n1c(COc2ccccc2)nnc1SCC(N)=O was read as b-catenin transl inactive, MT stabilizer inactive, BaF3 parental inactive, L major viab inactive, Ba/F3 V617F tox inactive and APP 5UTR inh 52.
For COc1cccc(CN2CCN(Cc3ccon3)CC2CCO)c1 (configuration not stated) the results were b-catenin transl inactive, MT stabilizer inactive, BaF3 parental inactive, L major viab inactive, Ba/F3 V617F tox inactive and APP 5UTR inh inactive.
For Cn1c(Cn2c(=O)sc3ccccc32)nnc1SCC(=O)NCc1ccccc1Cl the results were b-catenin transl inactive, MT stabilizer inactive, BaF3 parental inactive, L major viab inactive, Ba/F3 V617F tox inactive and APP 5UTR inh inactive.
`Cc1c(CCOC(=O)C23CC4CC(CC(C4)C2)C3)sc[n+]1Cc1ccccc1` gave b-catenin transl inactive, MT stabilizer inactive, BaF3 parental inactive, L major viab 98, Ba/F3 V617F tox inactive and APP 5UTR inh inactive.
CCOC(=O)C1CCN(C(=O)C(CC)c2ccccc2)CC1 (configuration not stated) was read as b-catenin transl inactive, MT stabilizer inactive, BaF3 parental inactive, L major viab inactive, Ba/F3 V617F tox inactive and APP 5UTR inh inactive.
Screening COc1ccc(C(CC(=O)NCCCN2CCOCC2)NS(=O)(=O)c2ccc(C)cc2)cc1 (configuration not stated) returned b-catenin transl inactive, MT stabilizer inactive, BaF3 parental inactive, L major viab inactive, Ba/F3 V617F tox inactive and APP 5UTR inh inactive.
Screening CC1=CC(C)(C)N=C(Nc2nc(C)c3cc(C)cc(C)c3n2)N1 returned b-catenin transl inactive, MT stabilizer inactive, BaF3 parental inactive, L major viab 97.2, Ba/F3 V617F tox inactive and APP 5UTR inh inactive.
For O=C(/C=C/c1ccccc1)NC(=S)Nc1ccc(N2CCOCC2)c(Cl)c1 the results were b-catenin transl inactive, MT stabilizer inactive, BaF3 parental inactive, L major viab inactive, Ba/F3 V617F tox inactive and APP 5UTR inh inactive.
Screening O=C(Nc1ccc([N+](=O)[O-])cc1)C1CC1(c1ccccc1)c1ccccc1 (configuration not stated) returned b-catenin transl inactive, MT stabilizer inactive, BaF3 parental inactive, L major viab inactive, Ba/F3 V617F tox inactive and APP 5UTR inh inactive.
